# Assay results as given in ChEMBL document CHEMBL4765343, “Design and synthesis of novel SCM-198 analogs as cardioprotective agents: Structure-activity relationship studies and biological evaluations” (Eur J Med Chem, 2020).
# Activity calls are given as the source filed them. No cut-off for these calls is given here.
# Columns and labels:
# [1] = system: H9c2; assay: Antiapoptotic activity in rat H9c2 cells assessed as reduction in H2O2-induced mitochondrial membrane potential loss at 10 uM preincubated for 4 hrs followed by H2O2 stimulation for 1 hr by JC1 staining based fluorescence microscopic analysis; format: functional, cell-based; settings: time 5.0 hrs
# Summary of the method: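 Pretreatment 4 h before 400 nM H2O2. Cells washed in cold PBS pH 7.4 and loaded with 0.5 μg/mL JC-1 for 40 min at 37 °C, washed, then viewed at once by fluorescence microscopy. Monomer read at ex 490/em 535 nm, aggregate at ex 525/em 600 nm. Ratio taken from three independent fields per group, mean ± SD.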
# [2] = Oral bioavailability in Sprague-Dawley rat measured upto 24 hrs by LC-MS/MS analysis; format: ADME, organism-based; settings: in vivo
# [3] = system: H9c2; assay: Antiapoptotic activity in rat H9c2 cells assessed as reduction in H2O2-induced caspase-3 activation at 10 uM preincubated for 4 hrs followed by H2O2 stimulation for 1 hr by Western blotting analysis; format: functional, cell-based; settings: time 5.0 hrs
# Summary of the method: (§1)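 Serum-starved (12 h) H9c2 cells were pretreated 4 h, then exposed to 500 nM H2O2 in DMEM for 1 h. Lysis on ice with protease/phosphatase inhibitors, then 13,000 g at 4 °C for 15 min. 20 μg protein run on 8-12% SDS-PAGE and blotted to PVDF. Probed overnight at 4 °C for caspase-3, pro-caspase-3, Bcl-2 and GAPDH, with chemiluminescent detection.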
# [4] = system: H9c2; assay: Antioxidant activity in rat H9c2 cells assessed as protection against H2O2-induced hypoxic injury by measuring cell viability preincubated for 4 hrs followed by H2O2 stimulation for 1 hr by MTT assay relative to control; format: functional; settings: time 5 hrs, read-out: ED50 (the source's name)
# Summary of the method: (§2)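 ED50 taken from log dose against % viability. Viability also reported at the EC50 concentration. Means ± SEM from three independent experiments.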
# [5] = system: H9c2; assay: Antioxidant activity in rat H9c2 cells assessed as protection against H2O2-induced hypoxic injury by measuring cell viability at 10 uM preincubated for 4 hrs followed by H2O2 stimulation for 1 hr by MTT assay relative to control; format: functional
# Summary of the method: (§3)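 H9c2 cells at 1 × 10^5 cells/mL, 100 μL per well in triplicate, left 18 h. Compound diluted in DMSO; DMSO alone as negative control. 4 h pretreatment, then 400 nM H2O2 for 1 h. Medium removed and MTT added for 2-4 h, formazan dissolved in DMSO, absorbance at 570 nm. Medium-only wells gave the blank.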
# [6] = Half life in po dosed Sprague-Dawley rat measured upto 24 hrs by LC-MS/MS analysis; format: ADME, organism-based; settings: in vivo
# [7] = system: H9c2; assay: Anti-oxidative effect in rat H9c2 cells assessed as reduction in H2O2-induced MnSOD activity at 10 uM preincubated for 4 hrs followed by H2O2 stimulation for 1 hr by WST-8 assay; format: functional, cell-based; settings: time 5.0 hrs
# Summary of the method: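 H9c2 cells (ATCC) grown in high-glucose DMEM with 10% FBS at 37 °C, 5% CO2, used at 80-90% confluence and serum-starved 12 h. Compound given 4 h, then medium replaced by DMEM with 500 nM H2O2 for 1 h. Lysate spun 15,000g for 15 min. Cu/Zn SOD blocked with 1 mmol/L KCN, MnSOD read by WST-8 kit, expressed as U/mg protein.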
# [8] = system: Mus musculus; assay: (§4) Cardioprotective activity in C57BL/6J mouse model of LAD coronary artery ligation-induced acute myocardial infarction assessed as reduction in apoptosis of cardiomyocytes at 10 mg/kg, ip pretreated for 7 consecutive days followed by LAD coronary artery ligation after compound treatment for another 3 days by TUNEL staining based assay; format: functional, organism-based; settings: time 10.0 day
# Summary of the method: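 C57BL/6J mice, 8 weeks old, given compound i.p. in saline vehicle daily for 7 days, then permanent LAD ligation with body temperature held at 37 °C. Dosing continued 3 more days until sacrifice. Sections treated with proteinase K, then TdT reaction 30 min at 37 °C and DAPI counterstain. TUNEL-positive nuclei in border area counted as % of DAPI nuclei, N = 4 per group.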
# [9] = system: H9c2; assay: Cytoprotective activity against H2O2-induced injury in rat H9c2 cells assessed as reduction in LDH release at 10 uM preincubated for 4 hrs followed by H2O2 stimulation for 1 hr by LDH assay; format: functional, cell-based; settings: time 5.0 hrs
# Summary of the method: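 Cells at 5 × 10^4 per well in triplicate, 18 h, then 4 h compound and 1 h H2O2. Model wells had H2O2 without compound; controls had DMSO. 50 μL medium mixed with 2X LDH assay buffer, kept in the dark at 22-25 °C for 10-30 min, read at 490-520 nm. Activity blank-subtracted, normalised to BCA protein of the lysed cells, and expressed relative to model wells.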
# [10] = system: H9c2; assay: Antioxidant activity in rat H9c2 cells assessed as protection against H2O2-induced hypoxic injury by measuring cell viability at ED50 concentration preincubated for 4 hrs followed by H2O2 stimulation for 1 hr by MTT assay relative to control; format: functional; settings: time 5 hrs; summary of the method: as §2
# [11] = system: Mus musculus; assay: as §4, with “myocardial infarct size” for “apoptosis of cardiomyocytes”, “TTC” for “TUNEL”; format: functional, organism-based; settings: time 10.0 day
# Summary of the method: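 Male/female not stated; 8-week C57BL/6J mice given daily ip doses in saline vehicle for 7 d, then permanent LAD ligation, with dosing continued 3 more days to sacrifice. Under isoflurane, hearts perfused with saline plus 40 mM KCl, cut into 4-5 transverse slices, stained with 1% TTC pH 7.4 at 37 °C for 20 min, formalin-fixed; infarct area by planimetry as % of LV area; N = 6-7 per group.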
# [12] = system: H9c2; assay: Antioxidant activity in rat H9c2 cells assessed as protection against H2O2-induced hypoxic injury by measuring cell viability at 1 uM preincubated for 4 hrs followed by H2O2 stimulation for 1 hr by MTT assay relative to control; format: functional; summary of the method: as §3
# [13] = system: H9c2; assay: Antiapoptotic activity in rat H9c2 cells assessed as restoration of H2O2-induced bcl-2 downregulation at 10 uM preincubated for 4 hrs followed by H2O2 stimulation for 1 hr by Western blotting analysis; format: functional, cell-based; settings: time 5.0 hrs; summary of the method: as §1
smiles,measurement,setting,value
COc1cc(C(=O)OCCCCNC(=N)N)cc(OC)c1O [LEONURINE],Activity,[1],Active
same,bioavailability,[2],1.78%
same,Activity,[3],Active
same,EC50,[4],192 nM
same,Activity,[5],62.7%
same,half-life,[6],> 2 h
same,Activity,[7],Active
same,Activity,[8],Active
same,Activity,[9],inactive
same,Activity,[10],55.1%
same,Activity,[11],Active
same,Activity,[12],52.4%
same,Activity,[13],Active
